Data reported in ChEMBL document CHEMBL1157553, “Synthesis of novel aminoglycosides via allylic azide rearrangement for investigating the significance of 2'-amino group” (2010).
Values after ≈ are worked out from the molar mass of the structure shown.

What was measured:
Staphylococcus aureus [1] = assay: Antibacterial activity against aminoglycoside-susceptible Staphylococcus aureus ATCC 25923 after 12 to 18 hrs; type: functional
In short: (§1)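 Broth microdilution MIC. Bacteria grown in Trypticase Soy broth at 35 °C for 1–2 h, then diluted with broth to an absorbance of 0.08–0.1 at 625 nm. This suspension was further diluted into broth and dispensed into 96-well plates containing 2-fold serial dilutions of compound. Plates were incubated 12–18 h at 35 °C. MIC is the lowest concentration inhibiting growth, repeated at least three times.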

Escherichia coli = assay: Antibacterial activity against aminoglycoside-susceptible Escherichia coli ATCC 25922 after 12 to 18 hrs; type: functional; in short: as §1
Klebsiella pneumoniae [2] = assay: Antibacterial activity against aminoglycoside-susceptible Klebsiella pneumoniae ATCC 13883 after 12 to 18 hrs; type: functional; in short: as §1
Staphylococcus aureus [3] = assay: Antibacterial activity against aminoglycoside-resistant Staphylococcus aureus ATCC 33591 after 12 to 18 hrs; type: functional
In short: (§2)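 Broth microdilution MIC. Bacteria grown in Trypticase Soy broth at 35 °C for 1–2 h, then adjusted to absorbance 0.08–0.1 at 625 nm. This suspension was diluted into 10 mL broth and dispensed into wells, and 2-fold serial dilutions of compound were added. Plates were incubated at 35 °C for 12–18 h. MIC was the lowest concentration inhibiting growth, with at least three repeats.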

Klebsiella pneumoniae [4] = assay: Antibacterial activity against aminoglycoside-resistant Klebsiella pneumoniae ATCC 700603 after 12 to 18 hrs
Pseudomonas aeruginosa = assay: Antibacterial activity against aminoglycoside-resistant Pseudomonas aeruginosa ATCC 27853 after 12 to 18 hrs; type: functional; in short: as §2

In the case of `C[C@H]1O[C@@H](O[C@@H]2[C@@H](O)[C@H](N)C[C@H](N)[C@H]2O[C@H]2O[C@H](CN)CC[C@H]2N)[C@@H](O)[C@@H](O)[C@@H]1N`, the MIC (Staphylococcus aureus [1]) was 4 µg/mL (≈ 9.18 µM) and the MIC (Escherichia coli) was 16 µg/mL (≈ 36.7 µM).
Work on `NC[C@H]1O[C@H](O[C@H]2[C@H](O)[C@@H](O)[C@H](N)C[C@@H]2N)CC[C@@H]1N` yielded an MIC (Staphylococcus aureus [1]) of 64 µg/mL (≈ 220 µM) and an MIC (Escherichia coli) of at least 250 µg/mL.
Work on `CCCCCCNC(=O)O[C@@H]1[C@@H](O)[C@H](O[C@@H]2CC[C@H](N)[C@@H](CN)O2)[C@@H](N)C[C@H]1N` yielded an MIC (Klebsiella pneumoniae [2]) of 16 µg/mL (≈ 38.3 µM), an MIC (Staphylococcus aureus [3]) of 64 µg/mL (≈ 153 µM) and an MIC (Staphylococcus aureus [1]) of 32 µg/mL (≈ 76.6 µM). For the same molecule, the MIC (Klebsiella pneumoniae [4]) was at least 250 µg/mL, the MIC (Escherichia coli) was at least 250 µg/mL and the MIC (Pseudomonas aeruginosa) was 16 µg/mL (≈ 38.3 µM).
In the case of `C[C@H]1O[C@@H](O[C@@H]2[C@@H](O)[C@H](N)C[C@H](N)[C@H]2O[C@@H]2CC[C@H](N)[C@@H](CN)O2)[C@@H](O)[C@@H](O)[C@@H]1N`, the MIC (Staphylococcus aureus [1]) was 125 µg/mL (≈ 287 µM) and the MIC (Escherichia coli) was 125 µg/mL (≈ 287 µM).
`NC[C@@H]1CC[C@@H](N)[C@@H](O[C@H]2[C@H](O)[C@@H](O[C@@H]3OC[C@@H](O)[C@H](N)[C@H]3O)[C@H](N)C[C@@H]2N)O1` gave an MIC (Staphylococcus aureus [1]) of 2 µg/mL (≈ 4.75 µM) and an MIC (Escherichia coli) of 4 µg/mL (≈ 9.49 µM).
With `CCCCCCNC(=O)O[C@@H]1[C@@H](O)[C@H](O[C@H]2O[C@H](CN)CC[C@H]2N)[C@@H](N)C[C@H]1N` the MIC (Klebsiella pneumoniae [2]) was 16 µg/mL (≈ 38.3 µM), the MIC (Staphylococcus aureus [3]) was 64 µg/mL (≈ 153 µM) and the MIC (Staphylococcus aureus [1]) was 125 µg/mL (≈ 299 µM). It also gave an MIC (Klebsiella pneumoniae [4]) of 125 µg/mL (≈ 299 µM), an MIC (Escherichia coli) of at least 250 µg/mL and an MIC (Pseudomonas aeruginosa) of 16 µg/mL (≈ 38.3 µM).
`NC[C@H]1O[C@H](O[C@H]2[C@H](O)[C@@H](O[C@H]3O[C@H](CO)[C@@H](O)[C@H](N)[C@H]3O)[C@H](N)C[C@@H]2N)[C@H](O)[C@@H](O)[C@@H]1O` [KANAMYCIN] gave an MIC (Staphylococcus aureus [1]) of 2 µg/mL (≈ 4.13 µM) and an MIC (Escherichia coli) of 4 µg/mL (≈ 8.26 µM).
In the case of `NC[C@@H]1CC[C@@H](N)[C@@H](O[C@H]2[C@H](O)[C@@H](O)[C@H](N)C[C@@H]2N)O1` [GENTAMINE C1A], the MIC (Staphylococcus aureus [1]) was 16 µg/mL (≈ 55.1 µM) and the MIC (Escherichia coli) was 32 µg/mL (≈ 110 µM).
In the case of `NC[C@H]1O[C@H](O[C@H]2[C@H](O)[C@@H](O[C@@H]3O[C@H](CO)[C@@H](O)[C@H](O)[C@H]3O)[C@H](N)C[C@@H]2N)CC[C@@H]1N`, the MIC (Staphylococcus aureus [1]) was at least 250 µg/mL and the MIC (Escherichia coli) was at least 250 µg/mL.
`NC[C@H]1O[C@H](O[C@H]2[C@H](O)[C@@H](O)[C@H](N)C[C@@H]2N)[C@H](N)[C@@H](O)[C@@H]1O` [NEAMINE] gave an MIC (Klebsiella pneumoniae [2]) of 2 µg/mL (≈ 6.2 µM), an MIC (Staphylococcus aureus [3]) of 125 µg/mL (≈ 388 µM) and an MIC (Staphylococcus aureus [1]) of 4 µg/mL (≈ 12.4 µM). It also gave an MIC (Klebsiella pneumoniae [4]) of 16 µg/mL (≈ 49.6 µM), an MIC (Escherichia coli) of 32 µg/mL (≈ 99.3 µM) and an MIC (Pseudomonas aeruginosa) of 64 µg/mL (≈ 199 µM).
`NC[C@@H]1CC[C@@H](N)[C@@H](O[C@H]2[C@H](O)[C@@H](O[C@@H]3O[C@H](CO)[C@@H](O)[C@H](O)[C@H]3O)[C@H](N)C[C@@H]2N)O1` gave an MIC (Staphylococcus aureus [1]) of 125 µg/mL (≈ 276 µM) and an MIC (Escherichia coli) of 64 µg/mL (≈ 141 µM).
Work on `C[C@H]1O[C@@H](O[C@@H]2[C@@H](O)[C@H](O[C@@H]3CC[C@H](N)[C@@H](CN)O3)[C@@H](N)C[C@H]2N)[C@H](O)[C@@H](N)[C@@H]1O` yielded an MIC (Staphylococcus aureus [1]) of 8 µg/mL (≈ 18.4 µM) and an MIC (Escherichia coli) of 16 µg/mL (≈ 36.7 µM).
In the case of `CCCCCCNC(=O)O[C@@H]1[C@@H](OC(=O)NCCCCCC)[C@H](N)C[C@H](N)[C@H]1O[C@H]1O[C@H](CN)[C@@H](O)[C@H](O)[C@H]1N`, the MIC (Klebsiella pneumoniae [2]) was 32 µg/mL (≈ 55.5 µM), the MIC (Staphylococcus aureus [3]) was 125 µg/mL (≈ 217 µM) and the MIC (Klebsiella pneumoniae [4]) was 125 µg/mL (≈ 217 µM). For the same molecule, the MIC (Pseudomonas aeruginosa) was 125 µg/mL (≈ 217 µM).
`NC[C@@H]1O[C@H](O[C@H]2[C@@H](O)[C@H](O[C@@H]3[C@@H](O)[C@H](N)C[C@H](N)[C@H]3O[C@H]3O[C@H](CN)[C@@H](O)[C@H](O)[C@H]3N)O[C@@H]2CO)[C@H](N)[C@@H](O)[C@@H]1O` [FRAMYCETIN] showed an MIC (Staphylococcus aureus [1]) of 1 µg/mL (≈ 1.63 µM) and an MIC (Escherichia coli) of 4 µg/mL (≈ 6.51 µM).
`CCCCCCNC(=O)O[C@@H]1[C@@H](O)[C@H](O[C@H]2O[C@H](CN)[C@@H](O)[C@H](O)[C@H]2N)[C@@H](N)C[C@H]1N` was tested, and the MIC (Klebsiella pneumoniae [2]) was 16 µg/mL (≈ 35.6 µM), the MIC (Staphylococcus aureus [3]) was at least 250 µg/mL and the MIC (Klebsiella pneumoniae [4]) was 125 µg/mL (≈ 278 µM). For the same molecule, the MIC (Pseudomonas aeruginosa) was 64 µg/mL (≈ 142 µM).
Work on `CCCCCCNC(=O)O[C@@H]1[C@@H](OC(=O)NCCCCCC)[C@H](N)C[C@H](N)[C@H]1O[C@@H]1CC[C@H](N)[C@@H](CN)O1` yielded an MIC (Klebsiella pneumoniae [2]) of 4 µg/mL (≈ 7.34 µM), an MIC (Staphylococcus aureus [3]) of 16 µg/mL (≈ 29.4 µM) and an MIC (Staphylococcus aureus [1]) of 32 µg/mL (≈ 58.7 µM). For the same molecule, the MIC (Klebsiella pneumoniae [4]) was at least 250 µg/mL, the MIC (Escherichia coli) was 125 µg/mL (≈ 229 µM) and the MIC (Pseudomonas aeruginosa) was 16 µg/mL (≈ 29.4 µM).
